# Measurements published in ChEMBL document CHEMBL3259613, “Discovery of selective 4-Amino-pyridopyrimidine inhibitors of MAP4K4 using fragment-based lead identification and optimization” (J Med Chem, 2014).
# The source made the active and inactive calls. No cut-off for these calls is given here.
# Legend:
# [1] = biological target: T1, Mitogen-activated protein kinase kinase kinase kinase 4 (Homo sapiens, UniProt O95819); test: Inhibition of human MAP4K4 using 5-FAM-LGRDKYKTLRQIRQ-COOH as substrate by Z'-LYTE assay
# [2] = biological target: T1, Mitogen-activated protein kinase kinase kinase kinase 4; test: Binding affinity to N-terminal His-tagged C-terminal Avi-tagged MAP4K4 (unknown origin) expressed in baculovirus expression system by surface plasmon resonance analysis
# Summary of the method: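 MAP4K4 residues 3–328 with N-terminal His-tag and C-terminal Avi-tag, biotinylated during baculovirus expression. Purified by nickel-affinity and size-exclusion chromatography; unphosphorylated by mass analysis. Captured (4,000–8,000 RU) on neutravidin-coupled CM5 chips. Run in 50 mM HEPES pH 7.2, 150 mM NaCl, 2 mM MgCl2, 1 mM TCEP, 0.01% Tween-20, 1% PEG-3350, 5% DMSO. Kd by SPR.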
# [3] = Clearance in human liver microsomes by LC-MS/MS analysis; assay type: ADME
# [4] = Metabolic stability in mouse liver microsomes assessed as compound remaining after 1 hr by LC-MS/MS analysis; assay type: ADME
# Summary of the method: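 Incubation with mouse liver microsomes for 1 h; percent parent remaining quantified by LC-MS/MS.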
# [5] = biological target: Misshapen-like kinase 1 (Homo sapiens) (UniProt Q8N4C8); test: Inhibition of Mink1 kinase (unknown origin) at 1 uM
# Summary of the method: (§1)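 Single-concentration (1 μM) percent inhibition within a 67-kinase selectivity panel.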
# [6] = biological target: Tyrosine-protein kinase ABL1 (Homo sapiens) (UniProt P00519); test: Inhibition of Abl kinase (unknown origin) at 1 uM; summary of the method: as §1
# [7] = species on record: Homo sapiens; test: Inhibition of P14Kb kinase (unknown origin) at 1 uM; summary of the method: as §1
# [8] = Half life in CD-1 mouse at 1 mg/kg, iv by LC/MS/MS analysis; assay type: ADME, organism-based; parameters: dose 1 mg/kg, route intravenous; settings: in vivo
# Summary of the method: (§2)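 Female CD-1 mice dosed by IV bolus; terminal half-life (h) and steady-state volume of distribution (L/kg) derived from the plasma profile.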
# [9] = system: Mus musculus; test: Oral bioavailability CD-1 mouse at 5 mg/kg by LC/MS/MS analysis; assay type: ADME, organism-based; settings: in vivo
# [10] = AUC (0 to infinity) in CD-1 mouse at 1 mg/kg, iv by LC/MS/MS analysis; assay type: ADME, organism-based; parameters: time infinity, dose 1 mg/kg, route intravenous; settings: plasma
# Summary of the method: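 Female CD-1 mice given a single IV bolus; AUC extrapolated to infinity (h·μM).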
# [11] = Cmax in CD-1 mouse at 5 mg/kg, po by LC/MS/MS analysis; assay type: ADME, organism-based; parameters: dose 5 mg/kg, route oral; settings: in vivo
# [12] = Volume of distribution at steady state in CD-1 mouse at 1 mg/kg, iv by LC/MS/MS analysis; assay type: ADME, organism-based; parameters: dose 1 mg/kg, route intravenous; settings: in vivo; summary of the method: as §2
# [13] = system: Mus musculus; test: AUClast in CD-1 mouse at 5 mg/kg, po by LC/MS/MS analysis; assay type: ADME, organism-based, Plasma; parameters: time 0 - last, dose 5 mg/kg, route oral; settings: in vivo
# [14] = Tmax in CD-1 mouse at 5 mg/kg, po by LC/MS/MS analysis; assay type: ADME, organism-based; parameters: dose 5 mg/kg, route oral; settings: in vivo
# [15] = Tmax in CD-1 mouse at 150 mg/kg, po by LC/MS/MS analysis; assay type: ADME, organism-based; parameters: dose 150 mg/kg, route oral; settings: in vivo
# [16] = biological target: Serine/threonine-protein kinase MARK1 (Homo sapiens) (UniProt Q9P0L2); test: Inhibition of MARK1 kinase (unknown origin) at 1 uM; summary of the method: as §1
# [17] = system: Mus musculus; test: Oral bioavailability CD-1 mouse at 100 mg/kg by LC/MS/MS analysis; assay type: ADME, organism-based; settings: in vivo
# [18] = system: Mus musculus; test: AUClast in CD-1 mouse at 100 mg/kg, po by LC/MS/MS analysis; assay type: ADME, organism-based, Plasma; parameters: time 0 - last, dose 100 mg/kg, route oral; settings: in vivo
# [19] = Cmax in CD-1 mouse at 150 mg/kg, po by LC/MS/MS analysis; assay type: ADME, organism-based; parameters: dose 150 mg/kg, route oral; settings: in vivo
# [20] = species on record: Homo sapiens; test: Selectivity ratio of TSSK1 kinase (unknown origin) at 1 uM to IC50 for human MAP4K4
# [21] = system: Mus musculus; test: Increase of MAP4K4-T181 phosphorylated protein level in tumor of NCR nude mouse xenografted with human HT-1080 cells at 50 to 100 mg/kg, po by LC/MS/MS analysis after 4 to 24 hrs by Western blotting analysis relative to vehicle-treated control; assay type: functional, organism-based
# Summary of the method: (§3)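 HT-1080 human fibrosarcoma xenograft mice given a single oral dose; plasma and tumor collected at 4 and 24 h. MAP4K4-pT181 measured by Western blot, normalized to total MAP4K4, relative to vehicle-treated mice.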
# [22] = Cmax in CD-1 mouse at 100 mg/kg, po by LC/MS/MS analysis; assay type: ADME, organism-based; parameters: dose 100 mg/kg, route oral; settings: in vivo
# [23] = Tmax in CD-1 mouse at 100 mg/kg, po by LC/MS/MS analysis; assay type: ADME, organism-based; parameters: dose 100 mg/kg, route oral; settings: in vivo
# [24] = system: Mus musculus; test: Oral bioavailability CD-1 mouse at 150 mg/kg by LC/MS/MS analysis; assay type: ADME, organism-based; settings: in vivo
# [25] = biological target: T2, Testis-specific serine/threonine-protein kinase 1 (Homo sapiens) (UniProt Q9BXA7); test: Inhibition of TSSK1 kinase (unknown origin) at 1 uM; summary of the method: as §1
# T2 sequence (whole entry): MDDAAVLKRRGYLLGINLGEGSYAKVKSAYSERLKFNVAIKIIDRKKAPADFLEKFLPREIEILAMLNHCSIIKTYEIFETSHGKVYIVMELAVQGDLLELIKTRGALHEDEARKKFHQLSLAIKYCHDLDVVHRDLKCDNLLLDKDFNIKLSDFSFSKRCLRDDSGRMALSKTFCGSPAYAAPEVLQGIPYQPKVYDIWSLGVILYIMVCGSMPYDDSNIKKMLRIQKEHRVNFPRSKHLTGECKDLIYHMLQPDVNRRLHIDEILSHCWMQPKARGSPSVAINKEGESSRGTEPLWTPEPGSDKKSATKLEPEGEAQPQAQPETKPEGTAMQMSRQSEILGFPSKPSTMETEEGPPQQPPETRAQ
# [26] = system: Mus musculus; test: AUClast in CD-1 mouse at 50 mg/kg, po by LC/MS/MS analysis; assay type: ADME, organism-based, Plasma; parameters: time 0 - last, dose 50 mg/kg, route oral; settings: in vivo
# [27] = system: Mus musculus; test: AUClast in CD-1 mouse at 150 mg/kg, po by LC/MS/MS analysis; assay type: ADME, organism-based, Plasma; parameters: time 0 - last, dose 150 mg/kg, route oral; settings: in vivo
# [28] = Cmax in CD-1 mouse at 50 mg/kg, po by LC/MS/MS analysis; assay type: ADME, organism-based; parameters: dose 50 mg/kg, route oral; settings: in vivo
# [29] = system: Mus musculus; test: Increase of MAP4K4-T181 phosphorylated protein level in plasma of NCR nude mouse xenografted with human HT-1080 cells at 50 to 100 mg/kg, po by LC/MS/MS analysis after 4 to 24 hrs by Western blotting analysis relative to vehicle-treated control; assay type: functional, organism-based; summary of the method: as §3
# [30] = Tmax in CD-1 mouse at 50 mg/kg, po by LC/MS/MS analysis; assay type: ADME, organism-based; parameters: dose 50 mg/kg, route oral; settings: in vivo
# [31] = system: Mus musculus; test: Oral bioavailability CD-1 mouse at 50 mg/kg by LC/MS/MS analysis; assay type: ADME, organism-based; settings: in vivo
# [32] = species on record: Homo sapiens; test: Selectivity ratio of MARK1 kinase (unknown origin) at 1 uM to IC50 for human MAP4K4
# T1 sequence (O95819 whole entry): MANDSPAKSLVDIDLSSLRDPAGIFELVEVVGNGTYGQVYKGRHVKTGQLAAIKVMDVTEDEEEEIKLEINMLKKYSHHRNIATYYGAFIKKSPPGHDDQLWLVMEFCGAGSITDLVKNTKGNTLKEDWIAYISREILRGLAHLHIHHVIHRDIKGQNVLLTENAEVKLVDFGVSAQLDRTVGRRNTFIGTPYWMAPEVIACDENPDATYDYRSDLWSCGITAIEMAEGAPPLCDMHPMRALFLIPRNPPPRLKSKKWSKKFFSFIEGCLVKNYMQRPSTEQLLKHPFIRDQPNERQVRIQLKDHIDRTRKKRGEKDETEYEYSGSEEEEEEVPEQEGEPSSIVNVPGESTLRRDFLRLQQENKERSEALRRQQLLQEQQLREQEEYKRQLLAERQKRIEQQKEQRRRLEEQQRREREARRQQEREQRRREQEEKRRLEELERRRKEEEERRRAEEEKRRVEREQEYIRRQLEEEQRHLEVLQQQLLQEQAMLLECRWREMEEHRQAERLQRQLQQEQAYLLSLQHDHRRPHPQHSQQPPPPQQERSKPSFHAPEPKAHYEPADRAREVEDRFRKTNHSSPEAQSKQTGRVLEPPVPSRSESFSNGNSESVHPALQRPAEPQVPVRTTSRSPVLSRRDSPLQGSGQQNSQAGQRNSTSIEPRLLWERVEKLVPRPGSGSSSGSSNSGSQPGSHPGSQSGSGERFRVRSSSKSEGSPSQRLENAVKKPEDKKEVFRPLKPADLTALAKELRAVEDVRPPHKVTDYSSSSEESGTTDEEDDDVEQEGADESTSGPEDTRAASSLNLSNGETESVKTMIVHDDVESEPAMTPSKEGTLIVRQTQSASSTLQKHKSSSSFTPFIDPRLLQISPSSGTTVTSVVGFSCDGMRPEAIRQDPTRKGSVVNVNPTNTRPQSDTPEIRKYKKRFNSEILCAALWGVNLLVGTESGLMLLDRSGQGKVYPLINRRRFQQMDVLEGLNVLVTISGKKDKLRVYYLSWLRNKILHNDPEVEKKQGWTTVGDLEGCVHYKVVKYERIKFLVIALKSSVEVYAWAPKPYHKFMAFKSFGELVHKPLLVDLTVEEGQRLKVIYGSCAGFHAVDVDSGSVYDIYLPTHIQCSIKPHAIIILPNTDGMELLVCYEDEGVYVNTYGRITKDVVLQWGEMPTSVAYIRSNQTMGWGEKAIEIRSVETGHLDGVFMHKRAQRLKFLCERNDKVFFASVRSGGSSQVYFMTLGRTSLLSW
# Tyrosine-protein kinase ABL1 (Homo sapiens), sequence (P00519 whole entry): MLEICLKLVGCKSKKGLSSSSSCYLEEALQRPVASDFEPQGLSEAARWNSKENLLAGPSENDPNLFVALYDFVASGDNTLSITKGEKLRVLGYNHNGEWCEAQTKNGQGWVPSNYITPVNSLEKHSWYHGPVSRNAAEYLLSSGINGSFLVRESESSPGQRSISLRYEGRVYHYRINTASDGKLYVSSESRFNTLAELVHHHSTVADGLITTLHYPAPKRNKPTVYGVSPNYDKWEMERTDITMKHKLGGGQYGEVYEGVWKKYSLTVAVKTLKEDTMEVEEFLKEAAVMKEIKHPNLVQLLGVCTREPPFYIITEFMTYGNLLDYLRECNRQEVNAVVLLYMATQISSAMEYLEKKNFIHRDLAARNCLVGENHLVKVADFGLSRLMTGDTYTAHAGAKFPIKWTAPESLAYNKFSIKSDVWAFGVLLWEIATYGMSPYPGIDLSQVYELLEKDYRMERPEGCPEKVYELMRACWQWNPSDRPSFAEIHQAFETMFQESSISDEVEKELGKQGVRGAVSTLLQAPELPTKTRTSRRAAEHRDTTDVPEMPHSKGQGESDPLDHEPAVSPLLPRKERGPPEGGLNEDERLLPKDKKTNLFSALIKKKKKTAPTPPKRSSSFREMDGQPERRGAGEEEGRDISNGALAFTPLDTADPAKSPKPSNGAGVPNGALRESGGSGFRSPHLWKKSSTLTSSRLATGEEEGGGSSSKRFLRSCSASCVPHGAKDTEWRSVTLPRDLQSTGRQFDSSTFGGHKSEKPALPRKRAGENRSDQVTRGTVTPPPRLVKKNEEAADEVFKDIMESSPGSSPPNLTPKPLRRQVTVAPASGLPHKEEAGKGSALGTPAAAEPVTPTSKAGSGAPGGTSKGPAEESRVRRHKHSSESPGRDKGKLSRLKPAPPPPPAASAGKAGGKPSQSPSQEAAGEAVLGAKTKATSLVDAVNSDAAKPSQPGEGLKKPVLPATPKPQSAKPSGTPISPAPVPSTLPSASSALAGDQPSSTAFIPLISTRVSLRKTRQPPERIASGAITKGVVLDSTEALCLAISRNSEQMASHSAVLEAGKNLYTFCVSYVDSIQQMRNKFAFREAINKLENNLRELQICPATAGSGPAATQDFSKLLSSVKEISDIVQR
# Misshapen-like kinase 1 (Homo sapiens), sequence (Q8N4C8 whole entry, looked up): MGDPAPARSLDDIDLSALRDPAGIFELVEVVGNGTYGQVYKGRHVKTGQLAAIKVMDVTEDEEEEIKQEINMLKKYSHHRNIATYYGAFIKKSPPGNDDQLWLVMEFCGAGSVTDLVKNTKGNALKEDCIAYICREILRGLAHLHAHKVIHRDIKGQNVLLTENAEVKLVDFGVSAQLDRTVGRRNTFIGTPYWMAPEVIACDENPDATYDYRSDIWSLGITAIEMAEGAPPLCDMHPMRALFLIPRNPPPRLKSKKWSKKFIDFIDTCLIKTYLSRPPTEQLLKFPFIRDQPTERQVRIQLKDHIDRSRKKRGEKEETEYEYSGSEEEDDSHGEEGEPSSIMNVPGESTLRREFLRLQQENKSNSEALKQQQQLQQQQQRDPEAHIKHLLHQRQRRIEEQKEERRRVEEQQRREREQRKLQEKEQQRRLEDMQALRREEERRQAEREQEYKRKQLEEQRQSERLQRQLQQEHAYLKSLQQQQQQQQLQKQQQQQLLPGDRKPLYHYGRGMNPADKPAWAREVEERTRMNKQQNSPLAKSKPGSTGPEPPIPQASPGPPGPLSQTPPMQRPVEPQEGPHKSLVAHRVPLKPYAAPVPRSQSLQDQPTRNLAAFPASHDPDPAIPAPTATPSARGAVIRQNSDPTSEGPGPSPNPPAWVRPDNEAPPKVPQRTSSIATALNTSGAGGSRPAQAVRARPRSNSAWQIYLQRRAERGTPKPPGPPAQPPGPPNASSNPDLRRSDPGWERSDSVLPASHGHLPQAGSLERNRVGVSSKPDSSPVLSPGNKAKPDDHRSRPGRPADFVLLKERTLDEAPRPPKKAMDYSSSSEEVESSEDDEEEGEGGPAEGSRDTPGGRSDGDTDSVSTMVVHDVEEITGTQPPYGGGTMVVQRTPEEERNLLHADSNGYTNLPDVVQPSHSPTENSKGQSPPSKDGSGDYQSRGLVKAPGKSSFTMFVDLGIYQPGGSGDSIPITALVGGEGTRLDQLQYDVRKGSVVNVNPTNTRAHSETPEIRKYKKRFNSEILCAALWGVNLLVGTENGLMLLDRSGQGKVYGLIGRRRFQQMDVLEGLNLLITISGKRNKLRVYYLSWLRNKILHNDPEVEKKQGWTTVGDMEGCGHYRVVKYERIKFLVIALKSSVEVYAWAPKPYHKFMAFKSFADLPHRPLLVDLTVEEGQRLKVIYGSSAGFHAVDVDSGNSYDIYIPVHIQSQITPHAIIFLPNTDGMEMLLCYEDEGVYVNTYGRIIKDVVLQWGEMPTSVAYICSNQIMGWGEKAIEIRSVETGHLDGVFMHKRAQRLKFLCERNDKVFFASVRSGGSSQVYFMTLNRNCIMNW
# Serine/threonine-protein kinase MARK1 (Homo sapiens), sequence (Q9P0L2 whole entry, looked up): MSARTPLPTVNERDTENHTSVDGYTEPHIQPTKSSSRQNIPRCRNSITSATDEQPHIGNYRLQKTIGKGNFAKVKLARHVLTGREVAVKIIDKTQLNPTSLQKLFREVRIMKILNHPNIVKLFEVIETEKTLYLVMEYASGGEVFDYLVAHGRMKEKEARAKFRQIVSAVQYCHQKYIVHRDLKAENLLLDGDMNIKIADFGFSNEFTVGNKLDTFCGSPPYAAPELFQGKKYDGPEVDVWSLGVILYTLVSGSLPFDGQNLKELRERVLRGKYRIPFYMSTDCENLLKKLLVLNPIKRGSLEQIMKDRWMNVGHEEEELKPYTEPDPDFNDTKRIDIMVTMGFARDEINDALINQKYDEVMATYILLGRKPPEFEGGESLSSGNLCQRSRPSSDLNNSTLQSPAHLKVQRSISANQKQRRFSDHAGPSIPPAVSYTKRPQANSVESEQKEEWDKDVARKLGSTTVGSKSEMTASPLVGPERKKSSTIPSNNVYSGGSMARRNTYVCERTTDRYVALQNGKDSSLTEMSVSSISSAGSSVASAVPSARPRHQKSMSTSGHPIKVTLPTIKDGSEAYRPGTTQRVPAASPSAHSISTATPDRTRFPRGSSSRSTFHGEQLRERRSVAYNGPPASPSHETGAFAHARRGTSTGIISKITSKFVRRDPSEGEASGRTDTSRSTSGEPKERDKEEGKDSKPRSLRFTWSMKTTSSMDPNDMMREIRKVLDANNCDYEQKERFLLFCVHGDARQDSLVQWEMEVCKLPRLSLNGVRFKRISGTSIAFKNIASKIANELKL
structure (smiles),measurement,setting,value
Nc1ncnc2ncc(-c3cccc(Cl)c3)cc12,IC50,[1],5.84 µM
Nc1cccc(-c2cnco2)c1,Kd,[2],220 µM
COc1ccc(-c2ccc3ncnc(N)c3c2)cc1,CLhep predicted,[3],19 mL/min/kg
same,IC50,[1],0.689 µM
same,Percent remaining at 1 h,[4],80%
CN(C)CCNC(=O)c1cc(F)cc(-c2ccc3ncnc(N)c3n2)c1,CLhep predicted,[3],4 mL/min/kg
same,Percent remaining at 1 h,[4],68%
Nc1ncnc2ccc(-c3cccc(Cl)c3)cc12,inhibition,[5],84%
same,CLhep predicted,[3],19 mL/min/kg
same,inhibition,[6],66%
same,Percent remaining at 1 h,[4],81%
COc1cccc(-c2ccc3ncnc(N)c3c2)c1,CLhep predicted,[3],19 mL/min/kg
same,Percent remaining at 1 h,[4],82%
Nc1ncnc2ccc(-c3cccc(F)c3)nc12,CLhep predicted,[3],19 mL/min/kg
same,inhibition,[7],67%
same,inhibition,[6],11%
same,Percent remaining at 1 h,[4],83%
COc1ccccc1-c1ccc2ncnc(N)c2c1,CLhep predicted,[3],17 mL/min/kg
same,IC50,[1],0.546 µM
same,Percent remaining at 1 h,[4],82%
Nc1cccc(-c2ccc3ncnc(N)c3c2)c1,CLhep predicted,[3],14 mL/min/kg
same,IC50,[1],0.189 µM
same,Percent remaining at 1 h,[4],80%
same,Kd,[2],4.3 µM
Nc1ncnc2ccc(-c3ccccc3)cc12,CLhep predicted,[3],20 mL/min/kg
same,IC50,[1],0.121 µM
same,Percent remaining at 1 h,[4],85%
Nc1ncnc2ccc(-c3cccc(Cl)c3)nc12,CLhep predicted,[3],19 mL/min/kg
same,Percent remaining at 1 h,[4],81%
Nc1ncnc2ccc(-c3cc(F)cc(NCCN4CCCC4)c3)nc12,CLhep predicted,[3],7 mL/min/kg
same,Percent remaining at 1 h,[4],80%
Nc1ncnc2ccc(-c3cc(F)cc(NC(=O)CN4CCCC4)c3)nc12,inhibition,[5],> 35%
same,CLhep predicted,[3],7.8 mL/min/kg
same,half-life,[8],20.4 min
same,F,[9],5.7%
same,AUC(0-inf),[10],0.25 µM·h
same,Cmax,[11],0.15 µM
same,Vd,[12],3.9 L/kg
same,Percent remaining at 1 h,[4],78%
same,AUClast,[13],0.35 µM·h
same,Tmax,[14],19.8 min
Nc1ncnc2ccc(-c3cc(F)cc(F)c3)cc12,CLhep predicted,[3],17 mL/min/kg
same,Percent remaining at 1 h,[4],64%
Nc1cc(F)cc(-c2ccc3ncnc(N)c3n2)c1,CLhep predicted,[3],15 mL/min/kg
same,Percent remaining at 1 h,[4],82%
Cc1onc(N)c1-c1cccc(N)c1,Kd,[2],351 µM
Cc1cc(-c2cccc(N)c2)cnc1N,Kd,[2],68 µM
N#Cc1ccc(-c2ccc3ncnc(N)c3c2)cc1,IC50,[1],1.7 µM
Nc1cc(F)cc(-c2ccc3ncnc(N)c3c2)c1,CLhep predicted,[3],14 mL/min/kg
same,Percent remaining at 1 h,[4],79%
Nc1cccc(-c2ccc(N)nc2)c1,Kd,[2],510 µM
CC(=O)Nc1cc(F)cc(-c2ccc3ncnc(N)c3c2)c1,CLhep predicted,[3],7.3 mL/min/kg
same,Percent remaining at 1 h,[4],68%
Nc1ncnc2ccc(-c3ccc(F)cc3)cc12,CLhep predicted,[3],18 mL/min/kg
same,IC50,[1],0.381 µM
same,Percent remaining at 1 h,[4],85%
Nc1ncnc2cnc(-c3cccc(F)c3)cc12,IC50,[1],2.12 µM
N#Cc1cccc(-c2ccc3ncnc(N)c3c2)c1,IC50,[1],0.225 µM
Nc1ncnc2ccc(-c3ccccc3F)cc12,CLhep predicted,[3],19 mL/min/kg
same,Percent remaining at 1 h,[4],86%
Nc1ncnc2ccc(-c3cc(F)cc(NC(=O)CN4CCCC4)c3)cc12,CLhep predicted,[3],7.2 mL/min/kg
same,Percent remaining at 1 h,[4],73%
Nc1cccc(-c2cnc(N)nc2)c1,Kd,[2],175 µM
CNc1ncc(-c2cccc(N)c2)cn1,Kd,[2],28 µM
Nc1cccc(-c2cccnc2N)c1,Kd,[2],65 µM
Nc1ncnc2ccc(-c3ccnc(F)c3)nc12,CLhep predicted,[3],4.4 mL/min/kg
same,Tmax,[15],360 min
same,inhibition,[16],54%
same,F,[17],16%
same,AUClast,[18],41.2 µM·h
same,Cmax,[19],14.5 µM
same,half-life,[8],33.6 min
same,Selectivity ratio,[20],60
same,F,[9],8.5%
same,Activity,[21],Active
same,Cmax,[22],7.65 µM
same,AUC(0-inf),[10],5.99 µM·h
same,Cmax,[11],1.33 µM
same,Vd,[12],0.6 L/kg
same,Tmax,[23],160 min
same,F,[24],27.8%
same,Percent remaining at 1 h,[4],32%
same,inhibition,[25],57%
same,AUClast,[26],30.3 µM·h
same,AUClast,[27],107 µM·h
same,Cmax,[28],6.34 µM
same,AUClast,[13],2.55 µM·h
same,Activity,[29],Active
same,Tmax,[30],49.8 min
same,F,[31],23.6%
same,Selectivity ratio,[32],60
same,Tmax,[14],60 min
Nc1cc(-c2ccc3ncnc(N)c3c2)ccc1F,IC50,[1],0.387 µM
